Results pooled from the literature.
Target: Beta-2 adrenergic receptor (ADRB2, Homo sapiens, UniProt P07550)
Tested at: 10 µM

| SMILES | effect on | method | inhibition [%] |
| --- | --- | --- | --- |
| N#Cc1cc(Cn2c(N3CCCC3)nc3ccccc32)ccc1F | ligand displacement | – | 0 |
| CC(=O)N1CCC(c2ccc(C(=O)NC3=NCCN3)cc2C(F)(F)F)CC1 | ligand displacement | – | -14.2 |
| O=C(c1ccc(F)cc1)N(Cc1ccccc1)C1CCCCC1 | cell-free assay | – | 7 |
| CCN(CC)c1ccc(C2Nc3ccc(C(=O)c4ccccc4)cc3NC3=C2C(=O)CC(C)(C)C3)cc1 (stereo not shown) | ligand displacement | radioligand | 1 |
| Oc1cccc(Nc2nc(-c3ccc(F)cc3F)cs2)c1 | cell-free assay | – | 4 |
| O=C(Nc1ccc(S(=O)(=O)N2CCC(Cl)CC2)cc1)c1ccc([N+](=O)[O-])o1 | ligand displacement | radioligand | 17 |
| CN1CCN(c2ccnc(NCCc3ccccc3)n2)CC1 | ligand displacement | – | -3.49 |
| O=C1N=C(N2CCCCN2)S/C1=C\c1ccc(F)cc1O | ligand displacement | radioligand | < 10 |
| CCCNc1nc2ccccc2n1Cc1ccc(Cl)cc1 | ligand displacement | – | -10.2 |
| Ic1cccc2cnccc12 | ligand displacement | radioligand | 0 |
